Screening data: PubChem BioAssay, several laboratories
SR-BI DiI inh: blocks mouse SR-BI lipid uptake from DiI-HDL; ldlA[mSR-BI] CHO cells, DiI-HDL uptake fluorescence, 3 h; AID 488896; inhibition, % at 12.5 µM; hit rate 0.96% among 320,000;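 active = mean replicate inhibition of at least 70% and a set share of replicates each scoring 70 or more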;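 also: 0% = median of neutral control wells and 100% = median of positive control wells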
SR-BI DiI-HDL act: SR-BI HDL lipid transfer activation | CHO ldlA[mSR-BI] cells, DiI-HDL uptake fluorescence, 3 h; 100 = double the neutral-control signal | activation, % at 12.5 µM | hit rate 0.096% among 320,000 | AID 504775;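 active = mean replicate activation of at least 60% and every replicate at or above 60%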;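 also: 0% = median plate neutral-control signal and 100% = twice that signal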
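Material – SR-BI-overexpressing, LDLR-lacking CHO cells · Medium – BSA-supplemented, HEPES-buffered Ham's F12, pH 7.4 · Doses – single concentration · Times – compound with DiI-HDL co-incubation, 3 h at 37 °C · Measured by – bottom-read fluorescence, 550/595 nm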
GRK2 aptamer HTS: human GRK2 inhibition via aptamer displacement; hit rate 0.59% among 330,000; P25098; bead flow cytometry, FAM-aptamer displacement from GRK2; inhibition of aptamer binding, % at 10 µM;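 active = inhibition of aptamer binding above 40%, roughly 3 SD of noise, on plates passing a quality check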;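 also: median bead fluorescence of bound FAM aptamer so fluorescent compounds give negative values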
Target sequence (P25098 whole entry, looked up): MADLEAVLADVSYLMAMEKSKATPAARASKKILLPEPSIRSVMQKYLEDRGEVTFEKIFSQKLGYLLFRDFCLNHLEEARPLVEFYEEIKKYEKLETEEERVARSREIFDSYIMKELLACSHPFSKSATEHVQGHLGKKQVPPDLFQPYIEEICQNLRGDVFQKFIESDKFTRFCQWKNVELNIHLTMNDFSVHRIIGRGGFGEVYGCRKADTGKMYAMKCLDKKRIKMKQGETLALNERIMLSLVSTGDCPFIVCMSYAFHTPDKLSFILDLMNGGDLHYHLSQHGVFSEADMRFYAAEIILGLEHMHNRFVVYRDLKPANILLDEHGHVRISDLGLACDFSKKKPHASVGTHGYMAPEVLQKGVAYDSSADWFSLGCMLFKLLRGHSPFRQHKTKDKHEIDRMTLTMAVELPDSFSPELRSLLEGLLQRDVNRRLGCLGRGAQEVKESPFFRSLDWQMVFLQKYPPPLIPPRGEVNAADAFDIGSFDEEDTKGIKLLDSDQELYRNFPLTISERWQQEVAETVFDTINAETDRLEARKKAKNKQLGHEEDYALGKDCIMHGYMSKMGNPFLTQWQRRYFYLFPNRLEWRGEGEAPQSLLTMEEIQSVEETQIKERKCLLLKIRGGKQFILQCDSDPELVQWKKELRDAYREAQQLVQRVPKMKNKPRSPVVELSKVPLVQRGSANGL
Rin1 Abl inh: human Rin1-Abl interaction inhibition. inhibition, % at 7.35 µM. TR-FRET Rin1/Abl binding, biochemical. hit rate 0.4% among 360,000. P00519+Q13671; in the data active = inhibition above about 5%, passing the limit was not always enough
GRK2 inh confirm: confirmation of human GRK2 inhibitors displacing RNA aptamer; shares compounds with GRK2 aptamer HTS; AID 504451; bead-bound GRK2, FAM-aptamer displacement, flow cytometry; aptamer displacement, % at 10 µM; hit rate 4% among 2,000;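 active = aptamer displacement above 40%, near three times the noise of non-fluorescent compounds, on plates passing quality checks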;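 also: negative values mostly reflect intrinsic compound fluorescence rather than true enhancement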
Aptamer quench 1: counter-screen for GRK2 aptamer inhibitors: fluorescent aptamer quenchers; shares compounds with GRK2 aptamer HTS; Fluorescent RNA aptamer beads, quenching, flow cytometry; active compounds read high; fluorescence change (kMESF span), kMESF (test concentration not listed); 110 tested, under 10 active;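 active = compounds whose bead fluorescence drops by more than 37 kMESF across the dose range, marking them as dye quenchers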
FAM quench CP1: aptamer fluorescence quenching in GRK2 counter-screen; shares compounds with GRK2 aptamer HTS; Carboxyfluorescein RNA aptamer on beads, flow cytometry quenching; active compounds read low; fluorescence response (% of DMSO), % at 10 µM; 2,000 tested, under 10 active; AID 504580;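 active = compounds that quench the bead-bound fluorescent RNA probe, cutting fluorescence to under half of the solvent control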;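 also: counterscreen run without GRK2 so only probe quenching by compound is measured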
GRK2 CP2: human GRK2 inhibition confirmation, cherry pick 2 | shares compounds with GRK2 aptamer HTS | bead-bound GRK2, FAM-aptamer displacement, flow cytometry | inhibition of aptamer binding, % at 10 µM | 360 tested, under 10 active | AID 504782;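 active = inhibition of aptamer binding above 40%, about triple the noise seen with nonglowing compounds, on plates passing quality control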;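 also: negative values mostly come from compounds that fluoresce themselves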
FAM quench CP2: counter-screen for GRK2 binding hits: quenchers of fluorescent RNA aptamer; shares compounds with GRK2 aptamer HTS; AID 588494; fluorescence response vs DMSO, % at 10 µM; 360 tested, under 10 active; carboxyfluorescein RNA aptamer beads, flow cytometry quenching; active compounds read low;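 active = response vs DMSO under 50%, meaning signal dropped by over half, treated as fluorescence quencher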;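 also: labelled aptamer on streptavidin beads without GRK2 as a quench counter-screen; 100% = bead fluorescence of DMSO wells and lower means quenching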
* marks the source's active call; other numbers are inactive results; . = no result given; ! = not active in a repeat. An excerpt weighted towards active compounds, which were near 1.9% of everything screened.

SMILES	SR-BI DiI inh	SR-BI DiI-HDL act	GRK2 aptamer HTS	Rin1 Abl inh	GRK2 inh confirm	FAM quench CP1	others
CCCC1NC(=O)c2cccnc2-n2c1nc1ccc(Br)cc1c2=O (centres undefined)	.	.	.	-6.3	.	.
CCN(CC(=O)NCc1ccc(F)cc1)C(=O)C(C)Oc1cccc(Cl)c1 (centres undefined)	7.2	-7.2	79.0*	0.6	-1.5	101.5
COc1ccccc1NC(=O)NC1(C(=O)N2CCCCCC2)CCCCC1	0.8	-0.8	95.0*	-0.5	-2.5	94.5
Cn1cccc1C(=O)OCC(=O)NC(=O)c1ccc(Cl)cc1	-23.5	23.5	0.0	-1.7	.	.
CC1CCCC(C)N1C(=O)COC(=O)c1cccnc1Cl (centres undefined)	-14.8	14.8	0.0	5.4	.	.
Cc1ccc2nc(SCC(=O)Nc3cccc(F)c3)nc(=O)n2c1	4.3	-4.3	100.0*	-2.1	0.6	98.8
N[C@H]1CONC1=O	.	.	4.0	.	-0.9	101.0
CSc1ccc(C2CC(=O)Nc3c2c(=O)n(C)c(=O)n3C)cc1 (centres undefined)	.	.	85.0*	-2.4	1.1	97.7
C[C@@H]1CCCCO[C@@H](CN(C)CC2CC2)[C@@H](C)CN([C@H](C)CO)C(=O)c2cc(N(C)C)ccc2O1	.	.	.	0.5	.	.
CCc1nnc(NC(=O)CCS(=O)(=O)c2ccccc2)s1	-14.2	14.2	0.0	0.5	-1.0	99.9
COc1ccccc1-c1nnc(SCC(=O)NC2CC2)n1C	-20.1	20.1	86.0*	-1.8	2.9	96.1
O=C(O)c1cc(-c2ccco2)nc2ccc(Br)cc12	3.5	-3.5	55.0*!	0.1	8.4	94.3
CC(C)NC(=O)C(=O)NC1CCCCCC1	8.2	-8.2	54.0*	2.0	0.2	101.2
Cc1c(C(N)=O)sc(N)c1C(=O)OC(C)C	-35.1	35.1	5.0	-36.0	.	.
CCN(CC)S(=O)(=O)c1ccc(N2CCOCC2)c(NC(=O)COc2ccccc2C)c1	40.8	-40.8	74.0*	0.8	-1.1	99.6
Cc1ccc(-c2cc(C(F)F)n3ncc(C(=O)Nc4c(C)nn(Cc5c(Cl)cccc5Cl)c4C)c3n2)cc1	-1.9	1.9	0.0	0.4	.	.
O=C(CSc1nc2ccc([N+](=O)[O-])cc2s1)NCC1CCCO1 (centres undefined)	.	.	90.0*	3.0	1.1	101.8
Cn1c(C(=O)N2CCCC(C(=O)NCCCSC3CCCCC3)C2)cc2sccc21 (centres undefined)	49.9	-49.9	25.0	-0.8	1.3	95.8
Cc1cnc(C(=O)OCC(=O)c2cc(C)n(CCc3ccc(F)cc3)c2C)cn1	.	.	.	-2.5	.	.
CCN(CC)C(=O)c1csc(COCCO)n1	.	.	.	1.1	.	.
CCCNC(=O)C1(C)CCCN(C(=O)c2ccccc2OC)C1 (centres undefined)	.	.	.	-1.5	.	.
Cc1ccccc1NS(=O)(=O)c1cc(C(=O)Nc2cccc(N(C)S(C)(=O)=O)c2)ccc1C	71.4*	-71.4	16.0	0.2	-1.2	101.0
CCCOc1ccc(N2CC(C(=O)Nc3ccccc3C(=O)NC)CC2=O)cc1 (centres undefined)	31.1	-31.1	47.0*	1.9	-0.3	98.0
Cc1c(NC(=O)OC(C)C)sc(=S)n1C	.	.	34.0	-2.5	0.2	117.2
CC1(C(=O)N2CCCCC2)CCN1C(=O)c1ccccc1CCc1ccccc1 (centres undefined)	.	.	.	-2.2	.	.
SMILES	SR-BI DiI inh	SR-BI DiI-HDL act	GRK2 aptamer HTS	Rin1 Abl inh	GRK2 inh confirm	FAM quench CP1	others
CC(C)Cn1c(CN(C)Cc2ccccc2)nc2c1c(=O)n(C)c(=O)n2C	-18.2	18.2	76.0*	-0.4	-3.5	98.0
CCN(/N=C/c1ccc(Cl)cc1)c1cc(=O)n(C)c(=O)[nH]1	17.4	-17.4	92.0*	-4.0	-8.3	95.1
CCCCCC(=O)Nc1cccc(C2=NOC3(C2)C[C@H](C(N)=O)N(C(=O)COc2ccc(Cl)cc2)C3)c1 (some centres undefined)	49.3	-49.3	1.0	3.0	.	.	GRK2 CP2=10.6;FAM quench CP2=98.0
CSCC[C@H](NC(=O)COc1ccc(Cl)cc1)c1nc2ccccc2[nH]1	14.4	-14.4	98.0*	4.9	0.8	93.8
COc1ccc(S(=O)(=O)N2CCCCC2)cc1NC(=O)c1[nH]c(C)c(C(C)=O)c1C	69.7	.	0.0	2.6	.	.
COc1ccc(N2CCN(Cc3nc4cc(Cl)ccc4c(=O)[nH]3)CC2)cc1	-12.6	12.6	3.0	0.4	.	.	GRK2 CP2=5.0;FAM quench CP2=107.0
COCC(=O)N(C)C[C@H]1Oc2cc(C#Cc3cccnc3)ccc2S(=O)(=O)N([C@H](C)CO)C[C@H]1C	.	.	.	0.5	.	.
O=C(CSc1ccc(F)cc1)NCC1(N2CCOCC2)CCCCC1	-18.2	18.2	0.0	0.1	.	.
Cc1cn(C2OC(COC(=O)c3ccccc3)C(OC(=O)c3ccccc3)C2OC(=O)c2ccccc2)c(=O)[nH]c1=O (centres undefined)	-15.5	15.5	100.0*	-3.6	-1.1	103.7
CCOC(=O)C1(C)CCN1C(=O)c1cccc(Cl)c1 (centres undefined)	.	.	.	0.9	.	.
COc1ccc(NC(=O)CN(C)C(=O)C(Sc2ccccc2)c2ccccc2)cc1 (centres undefined)	6.5	-6.5	4.0	0.1	.	.
CCc1nnc(NC(=O)CCS(=O)(=O)c2ccc(C)cc2)s1	-11.7	11.7	0.0	6.9	6.7	99.1
Cc1ccc([C@H]2N[C@]3(CCCN(CC4CCCCC4)C3=O)[C@H]3C(=O)N(C)C(=O)[C@@H]23)cc1	.	.	.	1.7	.	.
Cc1noc(-c2ccccc2)c1NC(=O)Nc1ccc2nc([C@H]3C[C@H](O)[C@@H](CO)O3)[nH]c2c1	.	.	.	-2.0	.	.
Cc1cn(C2OC(COC(=O)c3ccccc3)C(O)C2O)c(=O)[nH]c1=O (centres undefined)	2.6	-2.6	0.0	0.5	.	.
CN1Cc2sc(N)c(C#N)c2CC1(C)C	4.4	-4.4	52.0*	-30.8	3.1	96.5
COc1ccc(N2CCN(C(=O)NC(=O)c3ccccc3)CC2)cc1	-8.1	8.1	57.0*	0.2	.	.	GRK2 CP2=5.1;FAM quench CP2=96.0
Cc1ccccc1-c1cc2nc(NCc3ccc(N(C)C)cc3)n(C)c(=O)c2s1	.	.	.	-0.7	.	.
CCCCCCN1CCN(C2CN(C3CCCCC3)S(=O)(=O)C2)CC1 (centres undefined)	.	.	.	3.5	.	.
